Square brackets hold non-standard residues; d marks the D form. Peptide text beside a SMILES is read from it. Phe(4-Cl) = N[C@@H](Cc1ccc(Cl)cc1)C(=O)O

The species entered for assay [1] is Mus musculus. Put plainly: Compound was tested for antinociceptive potency using mouse writhing pain assay. It is filed as functional. The gist of the method:
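Male Swiss Webster mice, 20–25 g, given peptide icv (10 μL in sterile water) or i.v.; 5 min later 1.0% AcOH (10 mL/kg) i.p. Doses 0, 0.25–50 nmol. Writhes counted for 10 min; % analgesia relative to vehicle controls, 10 mice per dose. AD50 and potency ratio with 95% CL by Litchfield–Wilcoxon.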

The species entered for another assay is Rattus norvegicus. The assay is described as follows: Compound was tested for inhibition against [3H]raclopride to Rat brain membranes. In kind it is functional, Membrane. The gist of the method: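 Rat brain membranes (male Wistar, 250–300 g; 0.8 mg protein) in 5 mM Tris-HCl pH 7.4, incubated with 2.5 nM [3H]raclopride for 60 min at 22 °C alongside 9–12 peptide concentrations (10⁻¹⁰–10⁻⁴ M). Nonspecific binding defined with 10 μM (+)butaclamol. IC50 by nonlinear least-squares fit; mean ± SE of ≥3 experiments run in duplicate.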

Assay [2] has as its system Mus musculus. The assay is described as follows: Lack of Motor Effect measured as the time taken by the mice to remain on the rotarod after 15 min interval of icv administration of compound. It is filed as functional. The gist of the method:
(§1)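 Male Swiss Webster mice pre-screened on a 2.5 cm rod at 8 rpm (two 1-min rounds; fallers excluded). Peptides (10 or 2.5 nmol) or water vehicle given icv, then mice placed on the rod for 2 min. Time on rod recorded as mean ± SE, groups of 10; Student's t-test.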
On the technique in general: The rotarod test checks motor coordination on a turning rod.

Assay [3] deals with Mus musculus. Put plainly: Lack of Motor Effect measured as the time taken by the mice to remain on the rotarod after 30 min interval of icv administration of compound. It is filed as functional. The gist of the method:
as §1

In assay [4] the test system is Mus musculus. Put plainly: Lack of Motor Effect measured as the time taken by the mice to remain on the rotarod after 60 min interval of icv administration of compound. It is filed as functional. The gist of the method:
as §1

For `NC(=O)CC[C@@H]1NC(=O)CNC(=O)[C@H](CCCN=C(N)N)NC(=O)[C@H](Cc2ccc(O)cc2)NC1=O`, the AD50 in the assay filed under Mus musculus [1] came out at 2.26 nmol mouse-1. The compound also registered a 50% inhibitory concentration (IC50) in the assay filed under Rattus norvegicus of 4.91 µM.
On the same counts, the results for `NC(=O)CC[C@H]1NC(=O)CNC(=O)[C@@H](CCCN=C(N)N)NC(=O)[C@H](Cc2ccc(O)cc2)NC1=O` are 4.21 nmol mouse-1 and 6.75 µM.
`N=C(N)NCCC[C@H]1NC(=O)[C@H](Cc2ccc(O)cc2)NC(=O)[C@H](Cc2ccc(N)cc2)NC(=O)CNC1=O` [listing 1 of 2 here] gave an IC50 in the assay listed under Rattus norvegicus of 3.52 µM.
As for `N=C(N)NCCC[C@H]1NC(=O)[C@H](Cc2ccc(O)cc2)NC(=O)[C@H](Cc2ccc(N)cc2)NC(=O)CNC1=O` [listing 2 of 2 here], the AD50 in the assay filed under Mus musculus [1] is on record as 2.52 nmol mouse-1.
Compound `C[C@@H]1NC(=O)CNC(=O)[C@@H](CCCN=C(N)N)NC(=O)[C@H](Cc2ccc(O)cc2)NC1=O` [listing 1 of 2 here] registered a concentration for half-maximal inhibition (IC50) in the assay listed under Rattus norvegicus of 2.33 µM.
Take `C[C@@H]1NC(=O)CNC(=O)[C@@H](CCCN=C(N)N)NC(=O)[C@H](Cc2ccc(O)cc2)NC1=O` [listing 2 of 2 here]: the Time in the assay with Mus musculus [2] is 107; in the assay with Mus musculus [3] it was 120; in the assay on Mus musculus [4], 120. In addition, the AD50 in the assay listed under Mus musculus [1] worked out at 1.35 nmol mouse-1.
`NC(=O)CC[C@H]1NC(=O)CNC(=O)[C@H](CCCN=C(N)N)NC(=O)[C@H](Cc2ccc(O)cc2)NC1=O` gave an AD50 in the assay listed under Mus musculus [1] of 3.65 nmol mouse-1. For the same compound, the half-inhibitory concentration (IC50) in the assay filed under Rattus norvegicus came to 4.12 µM.
The corresponding values for `C[C@@H]1NC(=O)[C@@H](CCC(N)=O)NC(=O)CNC(=O)[C@H](CCCN=C(N)N)NC1=O` are 7.05 nmol mouse-1 and 12.5 µM.
As to `C[C@@H]1NC(=O)[C@@H](CCC(N)=O)NC(=O)CNC(=O)[C@@H](CCCN=C(N)N)NC1=O`, the AD50 in the assay filed under Mus musculus [1] is recorded as 13.3 nmol mouse-1.
Same read-out and setting: for `C[C@H](NC(=O)[C@H](CCC(N)=O)NC(=O)CN)C(=O)N[C@@H](CCCN=C(N)N)C(=O)O` (H-GQAR-OH) the value was 3.42 nmol mouse-1; for `NCC(=O)N[C@@H](CCC(N)=O)C(=O)NCC(=O)N[C@@H](CCCN=C(N)N)C(=O)O` (H-GQGR-OH), 25.9 nmol mouse-1.
Take `N=C(N)NCCC[C@H]1NC(=O)[C@H](Cc2ccc(O)cc2)NC(=O)[C@H](Cc2ccc(Cl)cc2)NC(=O)CNC1=O` (cyclo(G[Phe(4-Cl)]Y[dR])) [listing 1 of 2 here]: the 50% inhibitory concentration (IC50) in the assay filed under Rattus norvegicus worked out at 0.89 µM. This counts as sub-micromolar.
On to `N=C(N)NCCC[C@H]1NC(=O)[C@H](Cc2ccc(O)cc2)NC(=O)[C@H](Cc2ccc(Cl)cc2)NC(=O)CNC1=O` (cyclo(G[Phe(4-Cl)]Y[dR])) [listing 2 of 2 here], for which the Time in the assay on Mus musculus [2] is recorded as 104.1; in the assay with Mus musculus [3], 115.8; in the assay with Mus musculus [4], 110.2. The AD50 in the assay listed under Mus musculus [1] was determined as 0.17 nmol mouse-1.

What is called IC50 is the concentration that inhibits the measured activity by half. Read a low IC50 as greater potency in that assay.

The values are drawn from ChEMBL document CHEMBL1145838, “Bioactive peptidic analogues and cyclostereoisomers of the minimal antinociceptive histogranin fragment-(7-10)” (J Med Chem, 2003).
